This note sets out measurements from article PMC2175347 (Nucleic Acids Research, 2007).

“And” between values parts separate entries of the source, which are not always exact repeats. Identical values can stand only once. No end group written: not given here.

Series [1] deals with G9a. Briefly: Methyltransferase assay with peptide spanning amino acids 160–175 of G9a. The series is classed as biochemical, murine. The note with it: even after 1 h of incubation; Supplementary Figure 1.
The target in series [2] is T1, G9afl (Mus musculus, UniProt Q9Z148).
T1 sequence (Q9Z148 1-1263): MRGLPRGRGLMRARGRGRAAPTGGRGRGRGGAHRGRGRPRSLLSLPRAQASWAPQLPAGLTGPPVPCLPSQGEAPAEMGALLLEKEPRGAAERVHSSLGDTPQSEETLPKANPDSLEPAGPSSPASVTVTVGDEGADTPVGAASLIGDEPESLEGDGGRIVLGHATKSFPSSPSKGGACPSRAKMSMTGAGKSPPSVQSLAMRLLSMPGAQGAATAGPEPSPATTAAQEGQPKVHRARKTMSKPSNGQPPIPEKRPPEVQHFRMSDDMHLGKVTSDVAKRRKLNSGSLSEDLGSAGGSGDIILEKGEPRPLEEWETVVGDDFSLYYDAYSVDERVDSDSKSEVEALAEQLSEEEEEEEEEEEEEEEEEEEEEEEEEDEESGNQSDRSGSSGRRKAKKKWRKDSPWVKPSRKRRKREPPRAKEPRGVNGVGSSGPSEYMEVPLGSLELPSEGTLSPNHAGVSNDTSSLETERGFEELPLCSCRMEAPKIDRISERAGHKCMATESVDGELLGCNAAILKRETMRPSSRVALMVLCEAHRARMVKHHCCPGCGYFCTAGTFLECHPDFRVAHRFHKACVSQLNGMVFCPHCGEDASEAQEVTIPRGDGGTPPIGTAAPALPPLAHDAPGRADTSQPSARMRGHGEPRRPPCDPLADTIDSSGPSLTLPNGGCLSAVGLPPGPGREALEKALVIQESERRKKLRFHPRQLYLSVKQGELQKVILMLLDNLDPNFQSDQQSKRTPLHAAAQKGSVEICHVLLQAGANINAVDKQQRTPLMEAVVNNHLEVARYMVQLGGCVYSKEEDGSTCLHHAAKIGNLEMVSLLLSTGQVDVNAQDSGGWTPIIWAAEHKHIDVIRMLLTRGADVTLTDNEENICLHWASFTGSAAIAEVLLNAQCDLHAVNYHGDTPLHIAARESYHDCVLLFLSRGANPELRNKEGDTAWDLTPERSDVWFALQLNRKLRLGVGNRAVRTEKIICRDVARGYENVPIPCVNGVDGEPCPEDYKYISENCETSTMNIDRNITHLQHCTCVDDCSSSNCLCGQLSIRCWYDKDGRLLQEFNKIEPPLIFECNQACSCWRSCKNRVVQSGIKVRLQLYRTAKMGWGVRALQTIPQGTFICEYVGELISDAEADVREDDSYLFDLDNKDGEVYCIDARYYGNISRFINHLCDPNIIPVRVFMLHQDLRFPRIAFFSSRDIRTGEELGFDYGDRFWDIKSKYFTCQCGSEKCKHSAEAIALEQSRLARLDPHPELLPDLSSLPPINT
In words: Steady-state kinetics of G9afl on peptides representing ARKT/S motifs. The note with it: peptide substrate, enzyme G9afl; for kcat (turnover number) / Km: 25°C, pH 9.0, duplicate. The series is classed as biochemical, murine.

Another series concerns full-length G9a. Briefly: In vitro methylation of GST-G9a fusion fragments by G9afl. To be noted: for methylation / radioactive incorporation of GST fusion fragment: fluorography and radioactive incorporation of each band, Figure 2D; for methylation of GST fusion by G9afl: tritiated AdoMet, fluorography, Figure 2C. It counts as biochemical, murine.
The target in series [3] is T1, G9afl. In words: Methylation of modified H3 peptide substrates by wild-type G9a. The note with it: 25 nM G9afl; Figure 4B. It counts as biochemical, murine.
The next series deals with G9amut. Briefly: Methylation of modified H3 peptide substrates by G9amut. The series is classed as biochemical, murine. To be noted: 25 nM G9amut; Figure 4B.
In series [4] the test system is G9a. In words: In vitro automethylation assay of G9a. It counts as biochemical, murine. The note with it: 100 fold excess cold AdoMet with tritiated AdoMet; Figure 2B lanes 2 versus 3. Summed up: (§1)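 Automethylation: recombinant murine G9a (full-length or MBP-fused construct lacking the N-terminal 633 aa) incubated with S-adenosyl-L-[methyl-³H]methionine, either alone or, for H3 signal, with recombinant histone H3. Parallel reactions contained excess unlabelled AdoMet as competitor. Reactions run at 25°C for 1 h with 7 µM tritiated AdoMet, resolved on 4–20% SDS-PAGE, Coomassie-stained and fluorographed on film.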

The subject of another series is H3. Briefly: In vitro methylation of histone H3. The series is classed as biochemical. The note with it: 100 fold excess cold AdoMet with tritiated AdoMet; Figure 2B lanes 4 versus 5. Summed up:
as §1

In the next series the test system is Wt-H3. In words: Steady-state kinetics of G9a enzymes with Wt-H3 peptide. The series is classed as biochemical. To be noted: GST fusion enzymes with Wt-H3, steady-state conditions; Supplementary Figure 2.

As to IVLGHATKSFPSSPSK [G9aK167], the “methyl group incorporation to the peptide” value with G9a [1] is “did not observe methyl group incorporation to the peptide”. In the case of CGQPKVHRARKTMPKSV [G9a], the “kcat (turnover number)” value at G9afl [2] came to 0.0183 s⁻¹.

Regarding “GST-G9a (210–246/K243A) (AQGAATAGPEPSPATTAAQEGQPKVHRARKTMSAPSN; also: GST fusion; UniProt Q9Z148 210-246, looked up, variant K243A)”, the “methylation / radioactive incorporation of GST fusion fragment” value in the series with full-length G9a was “decrease in K239 methylation”.

As for CADVKVHRARKTMPKSV [EuHMT], at G9afl [2], the kcat/Km is 172 10^6 × M^−1 h^−1; the Km was determined as 0.5 ± 0.05 µM; the “kcat (turnover number)” value is 0.0239 s⁻¹ and 0.0239 ± 0.00056 s⁻¹. Consider “GST-G9a (210–264/K239A) (AQGAATAGPEPSPATTAAQEGQPKVHRARATMSKPSNGQPPIPEKRPPEVQHFRM; also: GST fusion; UniProt Q9Z148 210-264, looked up, variant K239A)”, for which the “methylation / radioactive incorporation of GST fusion fragment” value in the series with full-length G9a is recorded as “impaired”. For CARTKQTARKST(p)GG [H3T11p], the “effect of phosphorylated peptide on enzyme” value on G9afl [3] and in the series with G9amut was “inhibited both enzymes” each time. As for CARTKQTARKS(p)TGG [H3S10p], the “effect of phosphorylated peptide on enzyme” value on G9afl [3] and with G9amut was “inhibited both enzymes” each time. For CPQKKVFKARKTMRVSD [mAM], at G9afl [2], the kcat/Km was 140 10^6 × M^−1 h^−1; the Km was 0.7 ± 0.05 µM; the “kcat (turnover number)” value was 0.0272 s⁻¹ and 0.0272 ± 0.0011 s⁻¹. For `C[S+](CC[C@H](N)C(=O)[O-])C[C@H]1O[C@@H](n2cnc3c(N)ncnc32)[C@H](O)[C@@H]1O` (stereo partly drawn) [cold AdoMet, S-adenosyl-L-methionine], the “autoradiography signal for G9a” value in the series on G9a [4] is on record as “not apparent”. Further, in the series with H3, the “autoradiography signal for H3” value is “not apparent”.

B1: 264–633: GST fusion containing 264–633 amino acids of G9a (protein, UniProt Q9Z148 264-633, looked up, fragment)
chain: MSDDMHLGKVTSDVAKRRKLNSGSLSEDLGSAGGSGDIILEKGEPRPLEEWETVVGDDFSLYYDAYSVDERVDSDSKSEVEALAEQLSEEEEEEEEEEEEEEEEEEEEEEEEEDEESGNQSDRSGSSGRRKAKKKWRKDSPWVKPSRKRRKREPPRAKEPRGVNGVGSSGPSEYMEVPLGSLELPSEGTLSPNHAGVSNDTSSLETERGFEELPLCSCRMEAPKIDRISERAGHKCMATESVDGELLGCNAAILKRETMRPSSRVALMVLCEAHRARMVKHHCCPGCGYFCTAGTFLECHPDFRVAHRFHKACVSQLNGMVFCPHCGEDASEAQEVTIPRGDGGTPPIGTAAPALPPLAHDAPGRADTSQ
modifications: GST fusion
Take B1: in the series with full-length G9a, the “methylation of GST fusion by G9afl” value is “did not methylate”.

B2: GST-G9afl (K167A) (protein, UniProt Q9Z148 1-1263, looked up, variant K167A)
chain: MRGLPRGRGLMRARGRGRAAPTGGRGRGRGGAHRGRGRPRSLLSLPRAQASWAPQLPAGLTGPPVPCLPSQGEAPAEMGALLLEKEPRGAAERVHSSLGDTPQSEETLPKANPDSLEPAGPSSPASVTVTVGDEGADTPVGAASLIGDEPESLEGDGGRIVLGHATASFPSSPSKGGACPSRAKMSMTGAGKSPPSVQSLAMRLLSMPGAQGAATAGPEPSPATTAAQEGQPKVHRARKTMSKPSNGQPPIPEKRPPEVQHFRMSDDMHLGKVTSDVAKRRKLNSGSLSEDLGSAGGSGDIILEKGEPRPLEEWETVVGDDFSLYYDAYSVDERVDSDSKSEVEALAEQLSEEEEEEEEEEEEEEEEEEEEEEEEEDEESGNQSDRSGSSGRRKAKKKWRKDSPWVKPSRKRRKREPPRAKEPRGVNGVGSSGPSEYMEVPLGSLELPSEGTLSPNHAGVSNDTSSLETERGFEELPLCSCRMEAPKIDRISERAGHKCMATESVDGELLGCNAAILKRETMRPSSRVALMVLCEAHRARMVKHHCCPGCGYFCTAGTFLECHPDFRVAHRFHKACVSQLNGMVFCPHCGEDASEAQEVTIPRGDGGTPPIGTAAPALPPLAHDAPGRADTSQPSARMRGHGEPRRPPCDPLADTIDSSGPSLTLPNGGCLSAVGLPPGPGREALEKALVIQESERRKKLRFHPRQLYLSVKQGELQKVILMLLDNLDPNFQSDQQSKRTPLHAAAQKGSVEICHVLLQAGANINAVDKQQRTPLMEAVVNNHLEVARYMVQLGGCVYSKEEDGSTCLHHAAKIGNLEMVSLLLSTGQVDVNAQDSGGWTPIIWAAEHKHIDVIRMLLTRGADVTLTDNEENICLHWASFTGSAAIAEVLLNAQCDLHAVNYHGDTPLHIAARESYHDCVLLFLSRGANPELRNKEGDTAWDLTPERSDVWFALQLNRKLRLGVGNRAVRTEKIICRDVARGYENVPIPCVNGVDGEPCPEDYKYISENCETSTMNIDRNITHLQHCTCVDDCSSSNCLCGQLSIRCWYDKDGRLLQEFNKIEPPLIFECNQACSCWRSCKNRVVQSGIKVRLQLYRTAKMGWGVRALQTIPQGTFICEYVGELISDAEADVREDDSYLFDLDNKDGEVYCIDARYYGNISRFINHLCDPNIIPVRVFMLHQDLRFPRIAFFSSRDIRTGEELGFDYGDRFWDIKSKYFTCQCGSEKCKHSAEAIALEQSRLARLDPHPELLPDLSSLPPINT
modifications: full-length GST fusion
Consider B2, for which, in the series on Wt-H3, the kcat came to 0.0183 s⁻¹.

B3: 1–117: GST fusion containing 1–117 amino acids of G9a (protein, UniProt Q9Z148 1-117, looked up, fragment)
chain: MRGLPRGRGLMRARGRGRAAPTGGRGRGRGGAHRGRGRPRSLLSLPRAQASWAPQLPAGLTGPPVPCLPSQGEAPAEMGALLLEKEPRGAAERVHSSLGDTPQSEETLPKANPDSLE
modifications: GST fusion
As for B3, the “methylation of GST fusion by G9afl” value in the series with full-length G9a is listed as “did not methylate”.

Usually Km stands for the concentration of substrate that gives half-maximal velocity. As a reminder, the kcat is the number of substrate molecules converted per active site and unit of time at saturation.
